Measured values published in ChEMBL document CHEMBL4382263, “Spirostaphylotrichin X from a Marine-Derived Fungus as an Anti-influenza Agent Targeting RNA Polymerase PB2” (J Nat Prod, 2018).
pIC50, pKd: −log10 of the molar value. The source made the active and inactive calls. No cut-off for these calls is given here.

Key:
[1] = test system: Influenza A virus (A/Puerto Rico/8/1934(H1N1)); assay: Inhibition of RNA-dependent RNA polymerase in Influenza A virus (A/PR/8/34(H1N1)) infected in human 293T cells assessed as reduction in viral RNA level at 10 uM measured at 3 and 6 hrs post infection by RT-PCR method; assay type: cell-based
[2] = target: Polymerase basic protein 2 (Influenza A virus (strain A/Puerto Rico/8/1934 H1N1), UniProt P03428); assay: Binding affinity to Influenza A virus RNA polymerase PB2 by SPR assay
Sequence of Polymerase basic protein 2 (P03428 whole entry): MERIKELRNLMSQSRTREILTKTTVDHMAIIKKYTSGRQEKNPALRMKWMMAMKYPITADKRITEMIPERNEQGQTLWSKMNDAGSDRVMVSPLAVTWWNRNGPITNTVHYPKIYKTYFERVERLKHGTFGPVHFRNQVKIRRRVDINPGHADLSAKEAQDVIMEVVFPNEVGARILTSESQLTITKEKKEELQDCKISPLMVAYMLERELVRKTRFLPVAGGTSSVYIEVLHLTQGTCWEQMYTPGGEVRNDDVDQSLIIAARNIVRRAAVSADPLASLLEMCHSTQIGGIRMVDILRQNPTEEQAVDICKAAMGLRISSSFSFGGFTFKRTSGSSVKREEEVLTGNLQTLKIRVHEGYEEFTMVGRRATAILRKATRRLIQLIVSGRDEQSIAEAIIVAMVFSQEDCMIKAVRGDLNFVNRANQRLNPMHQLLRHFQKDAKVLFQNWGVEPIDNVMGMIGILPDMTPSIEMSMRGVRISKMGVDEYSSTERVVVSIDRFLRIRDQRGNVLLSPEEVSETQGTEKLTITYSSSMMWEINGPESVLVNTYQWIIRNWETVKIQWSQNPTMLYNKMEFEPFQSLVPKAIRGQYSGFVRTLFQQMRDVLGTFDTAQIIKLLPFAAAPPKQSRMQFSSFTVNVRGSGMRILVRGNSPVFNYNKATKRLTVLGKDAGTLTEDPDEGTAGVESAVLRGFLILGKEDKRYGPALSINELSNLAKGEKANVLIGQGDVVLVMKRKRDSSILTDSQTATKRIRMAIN
How it was run: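 PB2-cap protein (0.5 μM) immobilised on CM5 chip at pH 5.0. Compound injected at 7.8–125 nM for 180 s at 50 μL/min, 25 °C; chip regenerated with 50 mM NaOH. KD from fitted sensorgrams; reference compound included.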

[3] = Antibacterial activity against Pasteurella multocida subsp. multocida ATCC 43137; assay type: functional
Influenza A virus [4] = assay: Antiviral activity against Influenza A virus (A/PR/8/34(H1N1)) infected in MDCK cells assessed as reduction in virus-induced cytopathic effect pretreated with virus for 30 mins followed by viral infection incubated for 30 mins and measured after 48 hrs by MTT assay; assay type: functional, organism-based; conditions: A/Puerto Rico/8/1934(H1N1)
How it was run: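 Preinfection: PR8 (MOI 0.01) mixed with compound for 30 min at 37 °C, then added to MDCK cells for 30 min. Medium replaced with fresh medium containing 1 μg/mL TPCK-trypsin. Viability by MTT after a further 48 h.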

Influenza A virus [5] = assay: Antiviral activity against Influenza A virus (A/PR/8/34(H1N1)) infected in MDCK cells assessed as reduction in viral NP production at 10 uM measured 10 hrs post infection by Western blot analysis; assay type: functional, organism-based; conditions: Influenza A virus (A/Puerto Rico/8/1934(H1N1))
How it was run: (§1)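 Compound added to PR8-infected MDCK cells at defined time points covering the first replication cycle. At 10 h postinfection, NP measured by Western blot and HA mRNA by quantitative RT-PCR.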

[6] = target: Hemagglutinin (Influenza A virus (A/Puerto Rico/8/1934(H1N1))) (UniProt P03452); assay: Inhibition of Influenza A virus (A/PR/8/34(H1N1)) HA-mediated chicken erythrocytes hemagglutination preincubated for 30 mins followed by erythrocytes addition and measured for 1 hr
Sequence of Hemagglutinin (Influenza A virus (A/Puerto Rico/8/1934(H1N1))) (P03452 whole entry): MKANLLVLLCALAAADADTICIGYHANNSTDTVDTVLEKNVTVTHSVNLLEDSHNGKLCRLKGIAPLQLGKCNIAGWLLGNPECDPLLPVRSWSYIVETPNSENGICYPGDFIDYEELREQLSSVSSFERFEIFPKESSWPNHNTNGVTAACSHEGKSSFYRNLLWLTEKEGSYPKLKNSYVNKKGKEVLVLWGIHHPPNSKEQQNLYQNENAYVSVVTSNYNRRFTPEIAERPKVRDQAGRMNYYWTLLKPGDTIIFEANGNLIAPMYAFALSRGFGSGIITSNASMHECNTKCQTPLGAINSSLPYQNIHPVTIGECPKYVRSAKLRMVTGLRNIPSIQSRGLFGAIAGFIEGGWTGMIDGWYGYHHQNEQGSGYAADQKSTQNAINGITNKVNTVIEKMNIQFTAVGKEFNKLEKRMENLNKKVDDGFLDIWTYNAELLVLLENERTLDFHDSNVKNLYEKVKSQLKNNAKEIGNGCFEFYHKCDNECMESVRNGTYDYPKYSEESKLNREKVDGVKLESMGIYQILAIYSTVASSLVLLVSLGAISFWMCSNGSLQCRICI
How it was run: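 Twofold serial compound dilutions mixed with PR8 at different titres for 30 min at RT. 0.5% chicken erythrocytes added; read after 1 h at 37 °C. Virus diluent without compound as negative control, PBS as blank.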

[7] = Cytotoxicity against MDCK cells by MTT assay; assay type: cell-based, Canis lupus familiaris; conditions: dog
How it was run: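 MDCK viability measured by MTT at concentrations up to 200 μM. Run in triplicate; CC50 reported.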

Influenza A virus [8] = assay: Antiviral activity against Influenza A virus (A/PR/8/34(H1N1)) infected in MDCK cells assessed as reduction in viral NP protein expression after 24 hrs by DAPI staining based fluorescence microscopic method; assay type: functional, organism-based; conditions: A/Puerto Rico/8/1934(H1N1)
How it was run: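 MDCK cells infected at MOI 0.01 for 1 h, then given increasing concentrations for 24 h. Fixed in 4% paraformaldehyde and blocked with 3% BSA. Stained with anti-NP (1:200, overnight, 4 °C), then FITC secondary (4 h, RT); DAPI nuclear stain; fluorescence microscopy.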

Staphylococcus aureus = assay: Antibacterial activity against Staphylococcus aureus subsp. aureus Rosenbach ATCC 25923; assay type: functional
[9] = target: Polymerase basic protein 2 (Influenza A virus (strain A/Puerto Rico/8/1934 H1N1)) (UniProt P03428); assay: Inhibition of fluorescently-labeled m7GTP binding to Influenza A virus RNA polymerase PB2 preincubated for 15 mins followed by m7GTP addition measured after 1 hr by HTRF assay
Sequence of Polymerase basic protein 2 (Influenza A virus (strain A/Puerto Rico/8/1934 H1N1)) (P03428 whole entry, looked up): as the sequence (P03428 whole entry) above
How it was run: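 PB2 protein preincubated with compound at different concentrations for 15 min at RT. Premixed fluorescent probe (m7GTP cap analogue) added; HTRF read after 1 h. Three independent experiments, mean ± SD.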

Influenza A virus H3N2 = assay: Antiviral activity against Influenza A virus (A/Aichi/2/68(H3N2)) infected in MDCK cells assessed as reduction in virus-induced cytopathic effect by MTT assay; assay type: functional, organism-based; conditions: A/Aichi/2/1968(H3N2)
How it was run: (§2)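 MTT-based cytopathic-effect reduction assay in MDCK cells. Run in triplicate; IC50 reported as mean ± SD.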

786-0 = assay: Cytotoxicity against human 786-O cells by MTT assay; assay type: functional, cell-based
Influenza A virus [10] = assay: Antiviral activity against Influenza A virus (A/PR/8/34(H1N1)) infected in MDCK cells assessed as reduction in virus-induced cytopathic effect by MTT assay; assay type: functional, organism-based; conditions: A/Puerto Rico/8/1934(H1N1); how it was run: as §2
HepG2 = assay: Cytotoxicity against human HepG2 cells by MTT assay; assay type: functional, cell-based
Influenza A virus [11] = assay: Antiviral activity against Influenza A virus (A/PR/8/34(H1N1)) infected in MDCK cells assessed as reduction in virus-induced cytopathic effect treated post viral infection for 1 hr and measured after 48 hrs by MTT assay; assay type: functional, organism-based; conditions: A/Puerto Rico/8/1934(H1N1)
How it was run: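 Postinfection: infected MDCK cells given increasing concentrations for 1 h at 37 °C, then medium replaced. Viability by MTT after a further 48 h.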

[12] = test system: Erysipelothrix rhusiopathiae; assay: Antibacterial activity against Erysipelothrix rhusiopathiae ATCC 19414; assay type: functional
Influenza A virus [13] = assay: Antiviral activity against Influenza A virus (A/PR/8/34(H1N1)) infected in MDCK cells assessed as reduction in plaque formation after 72 hrs by crystal violet staining based assay; assay type: functional, organism-based; conditions: A/Puerto Rico/8/1934(H1N1)
How it was run: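 MDCK monolayers infected with PR8 at MOI 0.005 for 1 h at 37 °C. Overlay of serum-free MEM with serially diluted compound, 2% microcrystalline cellulose and 1.5 μg/mL trypsin. After 72 h, cells fixed and stained with 4% paraformaldehyde/2% crystal violet for 20 min; plaques assessed.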

Influenza A virus [14] = assay: Antiviral activity against Influenza A virus (A/PR/8/34(H1N1)) infected in MDCK cells assessed as reduction in viral HA mRNA level at 10 uM measured 10 hrs post infection by qRT-PCR analysis; assay type: functional, organism-based; conditions: Influenza A virus (A/Puerto Rico/8/1934(H1N1)); how it was run: as §1
SGC-7901 = assay: Cytotoxicity against human SGC7901 cells by MTT assay; assay type: functional, cell-based
Influenza A virus [15] = assay: Antiviral activity against Influenza A virus (A/PR/8/34(H1N1)) infected in MDCK cells assessed as reduction in viral NP protein expression after 24 hrs by Western blot method; assay type: functional, organism-based; conditions: A/Puerto Rico/8/1934(H1N1)
How it was run: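 MDCK monolayers infected with PR8 at MOI 0.01 for 1 h at 37 °C, then given serial dilutions. At 24 h, lysates equalised for protein and run on 10% SDS-PAGE. NP detected with anti-NP (1:1000) and HRP secondary, β-actin as loading control; ECL read-out.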

ACHN = assay: Cytotoxicity against human ACHN cells by MTT assay; assay type: functional, cell-based
[16] = target: Neuraminidase (Influenza A virus (A/Puerto Rico/8/1934(H1N1))) (UniProt P03468); assay: Inhibition of Influenza A virus (A/PR/8/34(H1N1)) NA assessed as reduction in viral particle release using 2-(4-methylumbelliferyl)-alpha-D-N-acetylneuraminic acid sodium as substrate preincubated for 30 mins followed by substrate addition and measured for 1 hr by fluorescence assay
Sequence of Neuraminidase (Influenza A virus (A/Puerto Rico/8/1934(H1N1))) (P03468 whole entry): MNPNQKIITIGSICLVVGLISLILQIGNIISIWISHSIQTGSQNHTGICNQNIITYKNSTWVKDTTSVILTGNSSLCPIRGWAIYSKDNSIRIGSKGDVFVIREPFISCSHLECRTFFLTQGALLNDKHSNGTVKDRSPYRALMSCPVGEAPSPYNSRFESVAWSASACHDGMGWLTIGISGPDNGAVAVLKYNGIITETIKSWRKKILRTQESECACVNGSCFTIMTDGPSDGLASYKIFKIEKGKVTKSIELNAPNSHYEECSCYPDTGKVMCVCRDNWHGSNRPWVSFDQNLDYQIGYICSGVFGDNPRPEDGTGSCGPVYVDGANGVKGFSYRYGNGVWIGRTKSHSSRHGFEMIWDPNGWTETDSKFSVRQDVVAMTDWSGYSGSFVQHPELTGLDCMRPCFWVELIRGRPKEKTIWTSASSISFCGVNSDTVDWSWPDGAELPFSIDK
How it was run: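 PR8 in reaction buffer mixed with twofold-diluted compound for 30 min at 37 °C. 20 μM MUNANA substrate added for 1 h at 37 °C; stopped with 14 mM NaOH. 4-MU fluorescence read at ex 340/em 440 nm.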

Influenza A virus [17] = assay: Antiviral activity against Influenza A virus isolate 690 (H3) infected in MDCK cells assessed as reduction in virus-induced cytopathic effect by MTT assay; assay type: functional, organism-based; how it was run: as §2
Escherichia coli = assay: Antibacterial activity against Escherichia coli ATCC 25922; assay type: functional
Cynodon dactylon = assay: Inhibition of seed germination in Cynodon dactylon at 100 ug/ml after 7 days; assay type: functional, organism-based
How it was run: (§3)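 Ten surface-sterilised seeds per well on agar. Test solution at 100 μg/mL in 5% EtOH added; three wells per sample. Incubated at 20 °C, 12:12 h photoperiod, 7 days; germination scored.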

OS-RC-2 = assay: Cytotoxicity against human OS-RC2 cells by MTT assay; assay type: functional, cell-based
Influenza A virus [18] = assay: Antiviral activity against Influenza A virus (A/FM-1/1/47(H1N1)) infected in MDCK cells assessed as reduction in virus-induced cytopathic effect by MTT assay; assay type: functional, organism-based; conditions: A/Fort Monmouth/1/1947(H1N1); how it was run: as §2
Influenza A virus [19] = assay: Antiviral activity against Influenza A virus (A/PR/8/34(H1N1)) infected in MDCK cells assessed as reduction in viral HA mRNA expression after 24 hrs by qRT-PCR method; assay type: functional, organism-based; conditions: A/Puerto Rico/8/1934(H1N1)
How it was run: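 Infected MDCK cells treated with a concentration series for 24 h. Total RNA reverse-transcribed; viral HA mRNA quantified by qRT-PCR with GAPDH as internal control. Triplicate, mean ± SD.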

Arabidopsis thaliana = assay: Inhibition of seed germination in Arabidopsis thaliana at 100 ug/ml after 7 days; assay type: functional, organism-based; how it was run: as §3
Influenza A virus [20] = assay: Antiviral activity against Influenza A virus (A/PR/8/34(H1N1)) infected in MDCK cells assessed as reduction in virus-induced cytopathic effect co-treated with viral infection for 30 mins and measured after 48 hrs by MTT assay; assay type: functional, organism-based; conditions: A/Puerto Rico/8/1934(H1N1)
How it was run: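 Entire-infection: virus–compound mixture (PR8, MOI 0.01, 30 min at 37 °C) added to MDCK cells. Unabsorbed virus removed; fresh medium with 1 μg/mL TPCK-trypsin plus compound added. Viability by MTT after 48 h.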

| Structure (SMILES) | inhibition [1] | pKd [2] | MIC [3] [µg/mL] | MIC (Staphylococcus aureus) [µg/mL] | pIC50 (786-0) | pIC50 (Influenza A virus [10]) | pIC50 (HepG2) | MIC [12] [µg/mL] | pIC50 (SGC-7901) | pIC50 (ACHN) | MIC (Escherichia coli) [µg/mL] | inhibition (Cynodon dactylon) | pIC50 (OS-RC-2) | inhibition (Arabidopsis thaliana) | also measured |
| --- | --- | --- | --- | --- | --- | --- | --- | --- | --- | --- | --- | --- | --- | --- | --- |
| CCC(CC)[C@H](NC(C)=O)[C@@H]1[C@H](O)[C@@H](C(=O)O)C[C@H]1NC(=N)N | inactive |  |  |  |  |  |  |  |  |  |  |  |  |  |  |
| O=c1oc2cc(O)cc(O)c2c2ccccc12 |  | 5.44 |  |  |  |  |  |  |  |  |  |  |  |  |  |
| CC/C=C1/C=CC(=O)[C@@H](O)[C@]12C(=O)N(OC)[C@@](C)(OC)[C@@H]2O | Active | 7.11 | > 100 | > 100 | < 4.30 | 5.80 | < 4.30 | > 100 | < 4.30 | < 4.30 | > 100 | inactive | < 4.30 | inactive | Activity (Influenza A virus [4]): inactive; Activity (Influenza A virus [5]): Active; inhibition [6]: inactive; CC50 [7]: > 200 µM; Activity (Influenza A virus [8]): Dose-dependent effect; inhibition [9]: Dose-dependent effect; pIC50 (Influenza A virus H3N2): 5.39; Activity (Influenza A virus [11]): Active; Activity (Influenza A virus [13]): Dose-dependent effect; Activity (Influenza A virus [14]): Active; Activity (Influenza A virus [15]): Dose-dependent effect; inhibition [16]: inactive; pIC50 (Influenza A virus [17]): 5.77; pIC50 (Influenza A virus [18]): 5.26; Activity (Influenza A virus [19]): Dose-dependent effect; Activity (Influenza A virus [20]): Active |
| C=C1[C@H](O)[C@@]2(C(=O)N1OC)/C(=C\CC)C=CC(=O)[C@H]2O |  |  | > 100 | > 100 | < 4.30 | 4.68 | < 4.30 | > 100 | < 4.30 | < 4.30 | > 100 | inactive | < 4.30 | inactive |  |
